Assay outcomes (PubChem BioAssay)
Most compounds without a hit are left out; they make up all but 2.7% or so of the library.
p97 ATPase inh = inhibitors of human p97 ATPase | actives 0.42% (n = 220,000) | AID 1481 | inhibition, % at 8 µM | recombinant p97 ATPase, Kinase-Glo ATP luminescence, 3 h; in the data active = inhibition above about 15%;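 note: 0% = DMSO vehicle and 100% = wells lacking enzyme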
Target sequence (P55072 whole entry, looked up): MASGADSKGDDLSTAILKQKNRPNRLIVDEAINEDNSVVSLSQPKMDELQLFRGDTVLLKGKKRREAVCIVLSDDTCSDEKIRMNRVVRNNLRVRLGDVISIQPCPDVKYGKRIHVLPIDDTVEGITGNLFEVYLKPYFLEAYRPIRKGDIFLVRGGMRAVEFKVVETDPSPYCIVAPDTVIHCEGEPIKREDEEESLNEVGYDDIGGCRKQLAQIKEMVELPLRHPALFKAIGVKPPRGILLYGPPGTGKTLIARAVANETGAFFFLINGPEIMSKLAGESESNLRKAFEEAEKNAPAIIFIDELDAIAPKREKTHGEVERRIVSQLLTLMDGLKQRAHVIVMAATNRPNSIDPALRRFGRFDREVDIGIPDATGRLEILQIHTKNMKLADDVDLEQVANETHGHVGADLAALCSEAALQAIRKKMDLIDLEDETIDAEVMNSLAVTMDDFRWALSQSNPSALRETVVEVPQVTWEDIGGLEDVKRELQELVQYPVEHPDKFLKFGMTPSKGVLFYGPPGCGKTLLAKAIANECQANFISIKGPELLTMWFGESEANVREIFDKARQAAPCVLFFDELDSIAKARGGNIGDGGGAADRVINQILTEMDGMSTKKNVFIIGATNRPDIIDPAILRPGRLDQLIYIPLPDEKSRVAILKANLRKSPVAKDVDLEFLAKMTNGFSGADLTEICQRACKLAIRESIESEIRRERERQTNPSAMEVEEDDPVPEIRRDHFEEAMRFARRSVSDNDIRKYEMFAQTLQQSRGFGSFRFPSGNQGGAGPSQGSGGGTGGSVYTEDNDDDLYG
PfM18AAP inh-1 = blocks P. falciparum M18 aspartyl aminopeptidase; AID 1822; inhibition, % at 7.35 µM; actives 1.2% (n = 290,000); recombinant PfM18AAP, H-Glu-NHMec fluorogenic cleavage;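 active = inhibition above the campaign mean inhibition over all tested compounds plus 3 SD, cut at about 28% in these data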;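 note: 0% = plate median of test compound wells and 100% = 2 mM ZnCl2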
RBBP9 inh = inhibitors of human serine hydrolase RBBP9. O75884. recombinant RBBP9, FP-Rh probe fluorescence polarization. inhibition, % at 7.94 µM. actives 0.2% (n = 220,000). AID 1515;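 active = inhibition above the campaign mean of all tested compounds plus 3 SD, cut at about 14% in these data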;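 note: plate controls were DMSO wells with RBBP9 for no effect and wells lacking RBBP9 protein for full effect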
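Measured by: FP readout at 525/598 nm; material: recombinant human RBBP9; also added: Serine-hydrolase probe FP-Rh, 375 nM pre-mixing; medium: Tris buffer pH 8.0, NaCl, Pluronic; replication: one well per compound; doses: one concentration, 7.94 µM nominal, 0.794% DMSO; timing: preincubation 30 min plus labeling 45 min at 25 °C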
TNF necrop inh = blocks TNF-alpha induced death of Jurkat FADD-/- cells; activation (protection from cell death), % at 10 µM; Jurkat FADD-/- TNF necroptosis rescue, ATP luminescence, 24 h; 0 = TNF only, 100 = no-TNF cells; AID 463075; actives 0.068% (n = 220,000);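 active = activation, meaning protection from cell death, of at least 50% relative to plate controls; inactive = activation below 50%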;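 note: necroptosis triggered by 40 ng/mL TNF-alpha added together with compound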
Wee1 degr inh = human Wee1 degradation inhibition, primary screen. reporter increase, % at 5 µM. actives 1.2% (n = 220,000). HeLa Luc-Wee1K328M stability, luciferase luminescence; 100% = proteasome inhibitor MG132 effect;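 active = activation above the mean of all tested compounds plus 3 SD, set per screening run, cut at about 8.8% in these data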;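 note: cells exposed to compound for 20 h before luminescence read; 0% = DMSO alone and 100% = MG132 at 30 µM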
L929 necroptosis = L929 zVAD cell death inhibition. L929 zVAD necroptosis rescue, ATP luminescence, 24 h; with zVAD 60 µM. viability rescue, % at 10 µM. actives 0.38% (n = 220,000). AID 1377;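 active = activation, scaled between plate controls, above about 75%, limit read from the data; inactive = activation under that limit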;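 note: 0% = zVAD with DMSO and 100% = DMSO alone without zVAD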
PfM18AAP inh-2 = PfM18AAP inhibition, confirmation. shares compounds with PfM18AAP inh-1. recombinant PfM18AAP, H-Glu-NHMec fluorogenic cleavage. inhibition, % at 7.35 µM. actives 28% (n = 2,400). AID 2170;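 active = mean inhibition over replicate wells above the hit cutoff set for the earlier primary screen, cut at about 29% in these data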;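 note: 0% = median of test compound wells and 100% = 2 mM ZnCl2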
CTSL1 confirm = counter-screen for PFM18AAP inhibitors: confirmation of human cathepsin L inhibitors | 2,400 tested, under 10 active | inhibition, % at 5.96 µM | purified cathepsin L1, Z-Leu-Arg-MCA fluorescence | shares compounds with PfM18AAP inh-1;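 active = average inhibition across replicates above the hit cutoff set in the earlier primary screen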;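 note: 0% = median of test compound wells and 100% = Z-Phe-Ala-diazomethylketone 1 µM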
The depositor's hits bear a star; . = no result given.

SMILES	p97 ATPase inh	PfM18AAP inh-1	RBBP9 inh	TNF necrop inh	Wee1 degr inh	L929 necroptosis	PfM18AAP inh-2	CTSL1 confirm
O=C(O)c1csc(N/N=C/c2ccc(Br)cc2)n1	1	33*	-6	1	7	1	-42	1
Cc1ccc2nc(/C(C#N)=C/c3ccccc3C(=O)O)[nH]c2c1	.	3	.	.	.	.	.	.
Cc1ccc(S(=O)(=O)N2CCN(c3nccnc3C#N)CC2)cc1	4	-16	-3	1	0	0	.	.
Cc1ccc(NC(=O)CSc2nnc(-c3ccccn3)n2N)c(Br)c1	2	-2	-6	-1	-3	1	.	.
COc1cccc(N2CCN(CC(=O)Nc3ccc(SC(F)F)cc3)CC2)c1	-13	-2	-13	2	0	0	.	.
CC1=NN(c2ccccc2)C(=O)C1N=Nc1cccc(O)c1 (centres undefined)	.	7	.	.	.	.	.	.
CCOC(=O)NC1(NC2CCCCC2)Oc2ccccc2O1	4	55*	-1	-10	-3	1	35*	0
CC(=O)/C(=N/Nc1cccc(C)c1)N1CCOCC1	2	42*	-5	-2	0	-1	-68	27*
N/C(=N\N=C\c1ccc(O)c(O)c1)c1nonc1N	5	43*	-5	0	-1	0	25	3
CO/N=C(\C(=O)O)c1csc(NN=C(C)C)n1	-4	41*	-7	-1	-4	0	-16	-4
O=C(NC(=S)Nn1cnnc1)c1cccc(Br)c1	-4	69*	-5	1	-1	0	87*	1
COC(=O)c1ccc(N2C(=O)CC(N3CCOCC3)C2=O)cc1 (centres undefined)	3	-3	-5	1	0	1	.	.
Cc1ccc[n+](-c2[nH]c(=O)sc2/C=N/N=C(\[O-])CCn2c3ccccc3c3ccccc32)c1	3	-3	-3	0	-3	0	.	.
COc1ccc(/C=C(\C#N)C(=O)c2cccn2C)cc1	.	4	.	.	.	.	.	.
Cc1ccc(C)c(NC(=S)NCCc2ccc(F)cc2)c1	1	3	-8	-12	0	-1	.	.
COCc1ccc(C(=O)NC2CCCc3c2cnn3-c2cc(C)cc(C)c2)s1 (centres undefined)	.	2	.	.	.	.	.	.
Oc1ccc(NCc2ccccc2OCc2ccccc2)cc1	10	49*	3	-3	0	2	-21	-2
O=C(CCN1C(=O)/C(=C/c2ccccc2Cl)SC1=S)NCCc1ccc(O)cc1	.	-7	.	.	.	.	.	.
O=C(CNC(=O)c1ccc(Br)cc1)NCC(=O)OCC(=O)c1ccc([N+](=O)[O-])cc1	-3	38*	-2	-6	-3	.	-15	-4
COc1ccc(CCNC(=O)CCCN2C(=O)C(c3ccccc3)Oc3cccnc32)cc1OC (centres undefined)	.	-8	.	.	.	.	.	.
COc1ccc(/C=C2\CN(Cc3ccccc3)C/C(=C\c3ccc(OC)c(O)c3)C2=O)cc1O	.	45*	.	.	.	.	3	-1
CN1CCN(NC(=O)CN2C(=O)S/C(=C\c3c(Cl)cccc3Cl)C2=O)CC1	6	42*	-3	1	-1	20	-30	0
C=CCc1ccc(OCc2ccc(C(=O)Nc3ccc(NC(C)=O)cc3)o2)c(OC)c1	.	-3	.	.	.	.	.	.
Cc1cccc(NC2=NCC(=O)N2Cc2cccs2)c1	8	-10	-1	0	-1	0	.	.
COc1ccc(CNCc2cc3c(cc2[N+](=O)[O-])OCO3)cc1	.	38*	.	.	.	.	-15	-2
SMILES	p97 ATPase inh	PfM18AAP inh-1	RBBP9 inh	TNF necrop inh	Wee1 degr inh	L929 necroptosis	PfM18AAP inh-2	CTSL1 confirm
CCn1c2ccc(C)cc2c2nnc(NN)nc21	0	11	-8	1	6	2	.	.
O=C(Nc1ccccc1-c1nc2ccccc2[nH]1)c1ccc(S(=O)(=O)N2CCCCC2)cc1	3	2	-6	10	0	12	.	.
COc1ccc(-n2nnnc2SCC(=O)c2ccc(O)c(O)c2)cc1	4	35*	-1	-2	-2	1	30*	-4
S=c1[nH]nc(Cn2nnc3ccccc32)n1-c1ccc(Cl)cc1	3	39*	-11	-1	-2	6	4	2
NC(=O)c1ccc(N2CCN(c3ccccc3O)CC2)c([N+](=O)[O-])c1	-4	36*	-6	1	-2	-2	-8	-4
CCCc1nc2ccc(NC(=O)NCCC(=O)OCC)cc2c(=O)n1Cc1ccc(Cl)cc1	-8	-7	-9	0	2	-1	.	.
Cc1cccc(NC(=S)N2N=CCC2c2ccccc2)c1 (centres undefined)	1	-4	-6	11	0	1	.	.
CCOC(=O)c1c(NC(=O)OC)sc(C(=O)N(CC)CC)c1C	-2	33*	-8	0	-2	0	-1	-6
N#CC1=C(N)Nc2nc3ccccc3n2C1c1ccc(Cl)cc1 (centres undefined)	1	4	-8	3	-2	4	.	.
Cc1cc2nc3c(=O)[nH]c(=O)[nH]c3nc2c([N+](=O)[O-])c1N	14	32*	1	0	-2	-1	1	0
O=C(COc1cccc2cccnc12)NNC(=S)Nc1ccccc1	10	35*	-6	0	0	1	77*	0
COc1ccc(C(=O)NCC(=O)OCC(=O)c2cc(OC)c(OC)c(OC)c2)cc1OC	2	3	-5	1	-3	0	.	.
N#Cc1c(N)sc2c1CCCCCC2	3	43*	-13	0	-1	14	-6	0
O=C(COc1ccc(Cl)cc1)Nc1nc(-c2ccncc2)cs1	.	35*	.	.	.	.	-28	4
BrC(=C\c1ccccc1)/C=N/Nc1ccc2nncn2n1	5	32*	-8	-1	-3	0	-17	-1
CCOc1ccc(N2CC(C(=O)Nc3ccncc3)CC2=O)cc1 (centres undefined)	.	-6	.	.	.	.	.	.
CC(Cl)C(=O)NNC(=O)CNS(=O)(=O)c1ccccc1 (centres undefined)	8	45*	6	2	-3	-1	20	-1
COc1cc(/C=C/C(=O)O)cc(S(=O)(=O)Nc2ccc3nc(C)sc3c2)c1OC	1	38*	-4	0	4	0	-6	2
O=C(O)C1CSC(c2ccc3c(c2)OCO3)N1 (centres undefined)	5	25	2	2	2	0	.	.
Cc1ccc(C(c2c(C)[nH][nH]c2=O)c2c(C)[nH][nH]c2=O)cc1[N+](=O)[O-]	6	34*	-9	1	0	0	23	2
OCCN1CCN(C(=S)c2ccc(Cl)cc2)CC1	6	43*	0	0	-1	0	8	5
CC(=O)N/C(=C/c1ccc(OS(=O)(=O)c2ccc(C)cc2)cc1)C(=O)NCCCO	8	-4	-16	5	2	1	.	.
CCN(CCCNC(=O)C1CCC(=O)N1C1CCCC1)c1cccc(C)c1 (centres undefined)	-3	54*	-6	1	1	1	-24	6
CCN(CC)S(=O)(=O)c1ccc(N2CCOCC2)c(NC(=O)C23CC4CC(CC(Cl)(C4)C2)C3)c1	-2	-9	-3	4	1	1	.	.
